From article PMC3806060 (Journal of medicinal chemistry, 2013)

Legend:
[1] = test system: H146 small-cell lung cancer cell line; test: Cell growth inhibition assay; assay type: cell-based, Human
Bcl-2 [2] = molecular target: T1, Bcl-2 (Homo sapiens, UniProt P10415); test: FP based competitive binding assay, Bcl-2; conditions: versus 8
Bcl-xL [3] = molecular target: T2, Bcl-xL (Homo sapiens, UniProt Q07817); test: FP based competitive binding assay, Bcl-xL; conditions: versus 8
Summary of the method: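 Competitive fluorescence-polarization assay for Bcl-xL: pre-incubated Bcl-xL (10 nM) and fluorescent probe (2 nM) with serial dilutions of test compound, room temperature, 2 h, gentle shaking. Millipolarization plotted against total compound concentration. IC50 obtained by nonlinear regression; Ki calculated from IC50.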

Bcl-2 [4] = molecular target: T1, Bcl-2; conditions: read-out: Ki, binding to Bcl-2; cited from earlier work
[5] = test system: animal model of human cancer; conditions: cited from earlier work
Bcl-xL [6] = molecular target: T2, Bcl-xL; conditions: read-out: Ki, binding to Bcl-xL; cited from earlier work
[7] = cited from earlier work
[8] = test system: H146 small-cell lung cancer xenograft; conditions: 25 mg/kg, i.v., 5 days per week for 2 weeks; cited from earlier work

T1 sequence (P10415 whole entry): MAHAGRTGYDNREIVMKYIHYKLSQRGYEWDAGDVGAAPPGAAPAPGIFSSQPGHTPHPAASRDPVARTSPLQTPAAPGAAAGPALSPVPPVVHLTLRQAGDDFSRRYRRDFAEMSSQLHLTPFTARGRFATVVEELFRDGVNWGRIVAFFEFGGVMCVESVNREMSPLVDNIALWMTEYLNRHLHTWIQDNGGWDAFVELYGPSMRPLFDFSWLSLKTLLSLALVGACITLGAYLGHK
T2 sequence (Q07817 whole entry): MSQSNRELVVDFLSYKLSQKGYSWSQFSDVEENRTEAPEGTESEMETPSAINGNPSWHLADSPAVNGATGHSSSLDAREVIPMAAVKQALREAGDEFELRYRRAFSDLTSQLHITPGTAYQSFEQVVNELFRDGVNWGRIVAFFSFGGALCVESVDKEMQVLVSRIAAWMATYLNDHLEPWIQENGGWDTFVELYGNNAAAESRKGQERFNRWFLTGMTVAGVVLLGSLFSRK

Row | Compound | Times less potent than compound 8 in H146 cell growth inhibition ([1]; versus 8) [times] | Times less potent than compound 8 in binding to Bcl-2 (Bcl-2 [2]) [times] | Times less potent than compound 8 in binding to Bcl-xL (Bcl-xL [3]) [times] | Ki (Bcl-2 [4]) [nM] | Tumor regression [5] | Ki (Bcl-xL [6]) [nM] | Chemical stability [7] | Times more potent than compound 4 in H146 cell growth inhibition ([1]; versus 4) [times] | Antitumor activity in H146 xenograft model [8]
1 | Cc1c(C(N)=O)c(-c2cccc(N3CCN(c4ccc(NS(=O)(=O)c5ccc(N[C@H](CCN(C)C)CSc6ccccc6)c([N+](=O)[O-])c5)cc4)CC3)c2)c(-c2ccc(Cl)cc2)n1C [Compound 9, (R)-5-(4-Chlorophenyl)-4-(3-(4-(4-(4-(4-(dimethylamino)-1-(phenylthio)butan-2-ylamino)-3-nitrophenylsulfonamido)phenyl)piperazin-1-yl)phenyl)-1,2-dimethyl-1H-pyrrole-3-carboxamide] | 6 | 4 | 2 |  |  |  |  |  | 
2 | CCn1c(C)c(C(=O)O)c(-c2cccc(N3CCN(c4ccc(NS(=O)(=O)c5ccc(N[C@H](CCN6CCC(O)CC6)CSc6ccccc6)c(S(=O)(=O)C(F)(F)F)c5)cc4)CC3)c2)c1-c1ccc(Cl)cc1 [Compound 6, BM-957] |  |  |  | < 1 | achieved tumor regression | < 1 |  |  | 
3 | CCn1c(C)c(C(=O)O)c(-c2cccc(N3CCN(c4ccc(NS(=O)(=O)c5ccc(N[C@H](CCN(C)C)CSc6ccccc6)c([N+](=O)[O-])c5)cc4)CC3)c2)c1-c1ccc(Cl)cc1 [Compound 5] |  |  |  | < 1 |  | < 1 | excellent chemical stability | 8 | failed to achieve long-lasting tumor regression
